# Source: PubChem
# ASAP1 GAP inh – blocks human ASAP1-stimulated Arf1 GTP hydrolysis | Q9ULH1 | GDP FP detection | inhibition, % at 16.5 µM | 0.19% of 360,000 active | AID 624377; in the data active = inhibition above about 25%;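 note: 0% = vehicle with enzyme and substrate and 100% = no enzyme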
# Target sequence (Q9ULH1 325-724 limits assumed): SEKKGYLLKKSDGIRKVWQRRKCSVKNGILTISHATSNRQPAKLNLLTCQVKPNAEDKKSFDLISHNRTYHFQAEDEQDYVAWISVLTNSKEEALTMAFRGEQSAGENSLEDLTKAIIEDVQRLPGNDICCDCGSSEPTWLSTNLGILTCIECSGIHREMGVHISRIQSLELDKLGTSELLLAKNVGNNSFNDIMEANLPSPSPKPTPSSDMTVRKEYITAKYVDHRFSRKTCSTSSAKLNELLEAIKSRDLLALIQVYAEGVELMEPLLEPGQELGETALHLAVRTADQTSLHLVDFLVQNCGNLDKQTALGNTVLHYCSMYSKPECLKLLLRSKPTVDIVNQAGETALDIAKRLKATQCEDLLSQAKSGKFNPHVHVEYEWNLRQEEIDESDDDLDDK
# Rin1-Abl PPI inh – human Rin1-Abl interaction inhibition. P00519+Q13671. TR-FRET Rin1/Abl binding, biochemical. inhibition, % at 7.35 µM. 0.4% of 360,000 active; in the data active = inhibition above about 5%, passing the limit was not always enough
# GalR3 antag – antagonists of human GalR3; O60755; 0.44% of 360,000 active; AID 651719; HEK293 GalR3-CNG cAMP membrane potential fluorescence; galR3 body fused to GalR1 C-terminus; inhibition, % at 3 µM;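 active = inhibition above the screen-wide average plus 3 SD, cut at about 13% in these data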;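 note: forskolin and galanin both at EC90 stimulate the cells; cAMP rise reported by CNG channel membrane potential dye signal; 0% = forskolin plus galanin with DMSO and 100% = forskolin alone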
# ARFGAP1 inh – inhibits rat ARF GTPase activating protein 1; 0.26% of 360,000 active; Arfgap1-stimulated ARF1 GTP hydrolysis, GDP FP detection; AID 651572; inhibition, % at 16.5 µM;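 active = inhibition above a per-plate limit, mean inhibition of low control wells plus 3 SD, cut at about 25% in these data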;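 note: 0% = DMSO wells with enzyme and 100% = wells lacking Arfgap1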
# Target sequence (Q62848 1-136 limits assumed): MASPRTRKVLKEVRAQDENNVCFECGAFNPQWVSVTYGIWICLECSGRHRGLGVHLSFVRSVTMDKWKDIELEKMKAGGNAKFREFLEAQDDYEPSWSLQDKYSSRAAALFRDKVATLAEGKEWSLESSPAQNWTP
#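 System: truncated rat Arfgap1 GAP domain / Benchmarks: high control wells lacking Arfgap1, low control full reaction with DMSO / Times: compound-enzyme preincubation 20 min, reaction 120 min, detection 60 min, 25 °C / Repeats: one replicate per compound / Also added: human ARF1(Δ1-17)-GTP substrate / Measured by: Tracer-displacement fluorescence polarization with EDTA stop, 620/688 nm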
# ARFGAP1 inh conf – rat ARFGAP1 inhibition, confirmed | inhibition, % at 16.5 µM | ARFGAP1-stimulated ARF1 GTP hydrolysis, GDP tracer FP | 30% of 890 active | AID 651608 | shares compounds with ARFGAP1 inh;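 active = average inhibition over triplicates above the hit cutoff set in the earlier primary screen, cut at about 25% in these data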;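 note: 0% = Arfgap1 plus ARF1-GTP with DMSO and 100% = wells lacking Arfgap1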
# * = called active by the depositor; / = not tested or not shown; + = active, no number. The list is not random: actives were taken first. Their share in the collection is about 1.2%.
SMILES,ASAP1 GAP inh,Rin1-Abl PPI inh,GalR3 antag,ARFGAP1 inh,ARFGAP1 inh conf
COC(=O)C1=C(C)N(Cc2ccc(F)cc2)C(=S)NC1c1cccc(OC)c1 (stereo not given),10,/,1,5,/
CN(CCO)C1=NS(=O)(=O)c2cc([N+](=O)[O-])ccc21,4,-2,-3,30*,-2
C#Cc1cccc(C(=O)NC2CCCN(C3Cc4ccccc4C3)C2)c1 (stereo not given),-15,5,-8,-1,/
COc1ccc(NC(=O)c2ccc3c(c2)C(=O)N(Cc2ccncc2)C3=O)cc1S(N)(=O)=O,-1,3,5,35*,13
CCCCNC(=O)NC12CC3CC(CC(C3)C1)C2,7,0,-2,6,/
C=CCN(CC=C)c1cnn(-c2nc3ccccc3[nH]2)c(=O)c1Cl,-6,3,-6,1,/
COc1ccc(C(=O)Oc2cc3c4c(c2)C(C)=CC(C)(C)N4C(=O)C3=O)cc1OC,6,1,2,4,/
COc1cccc(-c2cccc3c4c([nH]c23)[C@@H]2C[C@H]3[C@@H](C(=O)N2CC4)[C@H](C)ON3C)c1,8,/,-5,-2,/
O=C(NCc1ccccc1)c1cc(C2CCCCN2C(=O)OCCF)on1 (stereo not given),-13,2,-6,25*,3
Oc1c(Br)cc(Br)cc1/C=N/Nc1ccc(Cl)nn1,10,1,-6,-5,/
O=C(Nc1nnc(Cc2ccc([N+](=O)[O-])cc2)s1)Nc1ccccc1F,-3,-2,-7,60*,19
CC(C)(C)NC(=O)CN1CCN(C(=O)CCl)CC1,-1,-3,1,25*,-1
COc1ccc(N2CCN(C(=S)NCCc3ccccc3)CC2)cc1,0,1,-3,-7,/
COC(=O)c1ccc2nc(-c3ccco3)c(Cc3ccsc3)n2c1,3,/,-4,12,/
COc1ccccc1CNC(=O)c1c(N)n(CCCN2CCOCC2)c2nc3ccccc3nc12,17,0,-3,-4,/
CCN(c1ccc(C)c(C)c1)S(=O)(=O)c1ccc2c(c1)CCN2C(=O)CCC(=O)O,2,-3,0,29*,-5
CC12CCC(=O)N1C(C(=O)NCCN1C(=O)S/C(=C\c3ccc(OC(F)F)cc3)C1=O)CS2 (stereo not given),-2,-1,-1,25*,5
CCOC(=O)C1=C(C(=O)OCC)C2N(Cc3ccc(Br)cc3)c3ccccc3[C@@]23C[C@@H](C(=O)OC)N(S(=O)(=O)c2ccc(Br)cc2)C3=N1 (stereo not given in full),-5,/,-3,-6,/
CC1(c2nnc(Cc3ccccc3)o2)CC(c2ccncc2)=NO1 (stereo not given),1,-3,-1,43*,2
COc1ccc(OC)c([N+](=O)[O-])c1C(N)=O,8,-2,3,26*,-5
CCOC(=O)c1cc2c(=Cc3ccc(N(C)C)cc3)c3ccccc3n2[n+]1C,21,-8,-1,29*,-6
COc1cc2c(=O)[nH]c3cc([N+](=O)[O-])ccc3c2cc1[N+](=O)[O-],2,-5,2,10,/
Cc1ccc(NC(=O)Cn2cc(C=O)c3ccccc32)cc1,13,-4,-11,2,/
COc1cccc(OC)c1C(=O)Nc1ccc(S(=O)(=O)Nc2ncccn2)cc1,6,1,-9,28*,9
Cc1ccccc1Nc1c([N+](=O)[O-])cncc1[N+](=O)[O-],2,-1,-4,27*,1
SMILES,ASAP1 GAP inh,Rin1-Abl PPI inh,GalR3 antag,ARFGAP1 inh,ARFGAP1 inh conf
O=C(N=Nc1c(O)[nH]c2ccccc12)c1cc(-c2cccs2)[nH]n1,22,1,-4,30*,32*
O=C1c2ccccc2C(=O)c2c(Nc3ccc(CCO)cc3)ccc(O)c21,0,-1,-8,-3,/
O=c1cc(N/N=C/c2ccccc2)[nH]c(=O)[nH]1,2,0,-3,3,/
COc1ccccc1N1CCN(C(=O)c2cc3n(n2)C(C(F)(F)F)CC(c2ccco2)N3)CC1 (stereo not given),0,2,-1,30*,-3
COc1ccc2nc(/C=N/NC(=O)[C@H](CCSC)NC(=O)OC(C)(C)C)ccc2c1,11,-2,2,27*,1
COC(=O)C1=C(C)N(Cc2ccc(C(F)(F)F)cc2)C(=NCc2ccccc2)NC1c1ccc(C(F)(F)F)cc1 (stereo not given),3,/,-3,5,/
CCOc1ccc(C(=O)N(CN2CCCC2=O)c2cccc(Cl)c2)cc1,-7,4,-1,38*,-1
Oc1ccc(/C=N/Nc2nccnc2Cl)c(O)c1,-3,1,-5,-4,/
CC1(C)C(=O)Nc2ccccc2N1C(=O)COC(=O)c1cc(S(C)(=O)=O)ccc1Cl,-5,1,0,14,/
CC(C)C[C@H](NC(=O)c1ccc(Cl)cc1Cl)C(=O)N1CCC[C@H]1C(=O)NCc1ccccc1,14,/,-7,-2,/
CC1(C)CC(=O)C=C(c2ccccc2F)C1=O,-3,/,-5,-4,/
COc1ccccc1C(=O)N1CCN(C(=O)[C@@H](Cc2ccccc2)NC(=O)[C@H]2O[C@@H](n3ccc(=O)[nH]c3=O)[C@H](O)[C@@H]2O)CC1,-2,/,-6,21,/
CC1(C)Cc2ccccc2-c2nnc(SCC(=O)N3CCc4ccccc43)n21,22,-18,-6,27*,24
Cc1nc(NC(=O)C(C)(C)C)sc1-c1nc(N)sc1-n1cc(-c2ccccc2)nn1,-7,/,-6,-3,/
CC(=O)C1=C(C)N(Cc2ccc(Br)cc2)C(=S)NC1c1ccc(F)cc1 (stereo not given),14,/,-6,6,/
CN(C)C(=O)C[C@H]1C[C@@H]2c3cc(NC(=O)NC4CCCC4)ccc3O[C@@H]2[C@@H](CO)O1,9,/,4,-9,/
Cc1c(C)c(C)c(S(=O)(=O)N2CCSCC2)c(C)c1C,4,1,3,-2,/
COCCNCc1nc2sc(C)c(-c3ccccc3)c2c(=O)[nH]1,-3,-2,0,28*,1
CC(OC(=O)C1CCN(c2ccc(C(F)(F)F)cn2)CC1)C(=O)Nc1cccc([N+](=O)[O-])c1 (stereo not given),-4,2,-2,27*,9
C=CCOCCN(C)C1=NS(=O)(=O)c2cc([N+](=O)[O-])ccc21,11,-3,-6,-10,/
CCOc1ccc2nc(NC(=O)Cn3cnc4c3c(=O)n(C)c(=O)n4C)sc2c1,12,1,-3,27*,7
O=C(c1ccccc1)c1ccc(OCC(O)CN2CCCCC2)cc1 (stereo not given),-12,1,-6,2,/
O=C(C(=O)N1CCC(CNS(=O)(=O)c2ccccc2OC(F)(F)F)CC1)c1cccs1,2,/,1,2,/
COc1ccc(NC(=O)c2ccc(-c3ccc([N+](=O)[O-])cc3)o2)cc1OC,15,-5,-3,8,/
CCN(CC)CCOC(=O)c1ccc(N/C=C(/C#N)c2nc(-c3ccc4c(c3)OCO4)cs2)cc1,8,-4,4,32*,73*
N#CCCn1cc(/C=N/NC(N)=S)c(-c2ccc(-c3ccccc3)cc2)n1,-3,3,-4,27*,26*
